ChEMBL document CHEMBL1149660, “Identification and characterization of novel sodium/potassium-ATPase inhibitors by virtual screening of a compound database” (Bioorg Med Chem, 2007)
Active and inactive are the calls of the source. No cut-off for these calls is given here.

Key:
Sus scrofa [1] = organism: Sus scrofa; assay: (§1) Inhibition of Na/K-ATPase in porcine cerebral cortex; format: tissue-based
Outline: (§2)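 Coupled pyruvate kinase/lactate dehydrogenase assay using lyophilized porcine cerebral cortex Na/K-ATPase. The enzyme was preincubated at 37 °C for at least 30 min (or overnight at room temperature first, in some cases) with 10–14 inhibitor concentrations. Reactions were started with 5 mM ATP. NADH oxidation was followed at 340 nm for 5 min. IC50 came from the inhibition curves; relative potency is the IC50 divided by ouabain's IC50.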

[2] = as §1; format: tissue-based, Sus scrofa; outline: as §2
Sus scrofa [3] = organism: Sus scrofa; assay: Inhibition of Na/K-ATPase in porcine cerebral cortex relative to ouabain; format: tissue-based; outline: as §2

Compound	Activity (Sus scrofa [1])	IC50 [2] [nM]	Activity (Sus scrofa [3])
CC(=O)OCC(=O)[C@@]1(OC(C)=O)CC[C@H]2[C@@H]3CC[C@H]4C[C@H](OC(C)=O)CC[C@]4(C)[C@H]3CC[C@@]21C	inactive	–	–
C[C@H]1O[C@@H](O[C@H]2CC[C@]3(C=O)[C@H]4CC[C@]5(C)[C@@H](C6=CC(=O)OC6)CC[C@]5(O)[C@@H]4CC[C@]3(O)C2)C[C@H]2OC(C)(C)O[C@@H]12	–	14.6	0.031
C[C@H]1CCC([C@@H](C)[C@H]2CC[C@@H]3[C@@H]2CC[C@H]2[C@H]3CC(=O)[C@H]3C[C@@H](O)CC[C@@]32C)=NC1	–	143000	305
CO[C@H]1[C@H](O)[C@H](O[C@H]2CC[C@@]3(C=O)[C@@H](CC[C@@H]4[C@H]3CC[C@]3(C)[C@@H](c5ccc(=O)oc5)CC[C@]43O)C2)O[C@@H](C)[C@@H]1O	–	55.6	0.118
C[C@]12CC[C@H]3[C@@H](CC[C@]4(O)C[C@@H](O)CC[C@]34/C=N/Nc3ccccc3)[C@@]1(O)CC[C@@H]2C1=CC(=O)OC1	–	4230	7.89
C[C@@H]1C[C@@H]2O[C@]3(C[C@@]4(C)[C@@H]5[C@@H](O)C[C@H]6C(C)(C)[C@@H](O[C@H]7OC[C@H](O)[C@@H](O)[C@@H]7O)CC[C@@]67C[C@@]57CC[C@]4(C)[C@@H]13)O[C@@H]2C(C)(C)O	inactive	–	–
C[C@]12CC[C@H]3[C@@H](CC[C@]4(O)C[C@@H](OC(=O)c5cccnc5)CC[C@]34C=O)[C@@]1(O)CC[C@@H]2C1=CC(=O)OC1	–	443	0.944
CC1OC(O[C@H]2CC[C@]3(/C=N/CCc4ccc(O)cc4)[C@H]4CC[C@]5(C)[C@@H](C6=CC(=O)OC6)CC[C@]5(O)[C@@H]4CC[C@]3(O)C2)CC(O)C1O (some centres not stated)	–	2640	4.92
CC(C)(O)[C@H]1CC[C@@](C)([C@H]2[C@@H](O)C[C@@]3(C)[C@@H]4C[C@H](O)C5C(C)(C)[C@@H](O[C@@H]6O[C@H](CO)[C@@H](O)[C@H](O)[C@H]6O)CC[C@@]56C[C@@]46CC[C@]23C)O1 (some centres not stated)	inactive	–	–
C[C@]12CC[C@@H](O)C[C@@H]1[C@@H](O)C[C@H]1[C@H]2CC[C@]2(C)[C@@H]([C@@]3(C)CO3)CC[C@]12C	inactive	–	–
C[C@]12CC[C@H]3[C@@H](CC[C@]4(O)C[C@@H](O)CC[C@]34/C=N/C34CC5CC(CC(C5)C3)C4)[C@@]1(O)CC[C@@H]2C1=CC(=O)OC1	–	313	0.668
C[C@H]1O[C@@H](O[C@H]2CC[C@]3(C=O)[C@H]4CC[C@]5(C)[C@@H](C6=CC(=O)OC6)CC[C@]5(O)[C@@H]4CC[C@]3(O)C2)C[C@H](O)[C@@H]1O[C@@H]1OC[C@@H](O)[C@H](O)[C@H]1O	–	160	0.341
C[C@H]1O[C@@H](O[C@H]2CC[C@]3(C=O)[C@H]4CC[C@]5(C)[C@@H](C6=COC(=O)C6)CC[C@]5(O)[C@@H]4CC[C@]3(O)C2)C[C@@H]2OC3(CCCCC3)O[C@@H]21	–	409	0.872
